{"source": "paper PMC9116722", "about": "(Cancer chemotherapy and pharmacology, 2022)", "test": "Adverse events", "type": "in vivo, human", "conditions": "BRCAmut", "procedure,_shortened": "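Patients with germline BRCA-mutated cancers, or BRCA-wildtype TNBC or platinum-refractory ovarian cancer, took oral drug continuously twice daily in 28-day cycles. There were nine dose levels from 50 to 500 mg BID under 3+3 escalation, run separately per cohort after the first DLT. Toxicities were graded by CTCAE v4.0, with DLTs assessed during cycle 1.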"}
{"smiles": "C[C@]1(c2nc3c(C(N)=O)cccc3[nH]2)CCCN1", "note": "[veliparib]", "values": [{"measurement": "Anemia, Grade 3", "setting": "DL3 100/100 mg AM/PM", "value": "0 number of patients (%)"}, {"measurement": "Anemia, Grade 4", "setting": "DL3 100/100 mg AM/PM", "value": "0 number of patients (%)"}, {"measurement": "Any Grade 3/4 toxicity", "setting": "DL3 100/100 mg AM/PM", "value": "0 number of patients (%)"}, {"measurement": "Any Grade 3 toxicity", "setting": "DL3 100/100 mg AM/PM", "value": "0 number of patients (%)"}, {"measurement": "Any Grade 4 toxicity", "setting": "DL3 100/100 mg AM/PM", "value": "0 number of patients (%)"}, {"measurement": "Appendicitis, Grade 3", "setting": "DL3 100/100 mg AM/PM", "value": "0 number of patients (%)"}, {"measurement": "Aspartate aminotransferase increased, Grade 3", "setting": "DL3 100/100 mg AM/PM", "value": "0 number of patients (%)"}, {"measurement": "Dehydration, Grade 3", "setting": "DL3 100/100 mg AM/PM", "value": "0 number of patients (%)"}, {"measurement": "Dyspnea, Grade 4", "setting": "DL3 100/100 mg AM/PM", "value": "0 number of patients (%)"}, {"measurement": "Fatigue, Grade 3", "setting": "DL3 100/100 mg AM/PM", "value": "0 number of patients (%)"}, {"measurement": "Headache, Grade 3", "setting": "DL3 100/100 mg AM/PM", "value": "0 number of patients (%)"}, {"measurement": "Hypophosphatemia, Grade 3", "setting": "DL3 100/100 mg AM/PM", "value": "0 number of patients (%)"}, {"measurement": "Lymphocyte count decreased, Grade 3", "setting": "DL3 100/100 mg AM/PM", "value": "0 number of patients (%)"}, {"measurement": "Lymphocyte count decreased, Grade 4", "setting": "DL3 100/100 mg AM/PM", "value": "0 number of patients (%)"}, {"measurement": "Nausea, Grade 3", "setting": "DL3 100/100 mg AM/PM", "value": "0 number of patients (%)"}, {"measurement": "Platelet count decreased, Grade 4", "setting": "DL3 100/100 mg AM/PM", "value": "0 number of patients (%)"}, {"measurement": "Thromboembolic event, Grade 3", "setting": "DL3 100/100 mg AM/PM", "value": "0 number of patients (%)"}, {"measurement": "Thromboembolic event, Grade 4", "setting": "DL3 100/100 mg AM/PM", "value": "0 number of patients (%)"}, {"measurement": "Urinary tract infection, Grade 3", "setting": "DL3 100/100 mg AM/PM", "value": "0 number of patients (%)"}, {"measurement": "Abdominal pain, Grade 3", "setting": "DL6 200/200 mg AM/PM", "value": "0 number of patients (%)"}, {"measurement": "Alkaline phosphatase increased, Grade 3", "setting": "DL6 200/200 mg AM/PM", "value": "0 number of patients (%)"}, {"measurement": "Anemia, Grade 3", "setting": "DL6 200/200 mg AM/PM", "value": "0 number of patients (%)"}, {"measurement": "Anemia, Grade 4", "setting": "DL6 200/200 mg AM/PM", "value": "0 number of patients (%)"}, {"measurement": "Any Grade 3/4 toxicity", "setting": "DL6 200/200 mg AM/PM", "value": "0 number of patients (%)"}, {"measurement": "Any Grade 3 toxicity", "setting": "DL6 200/200 mg AM/PM", "value": "0 number of patients (%)"}, {"measurement": "Any Grade 4 toxicity", "setting": "DL6 200/200 mg AM/PM", "value": "0 number of patients (%)"}, {"measurement": "Appendicitis, Grade 3", "setting": "DL6 200/200 mg AM/PM", "value": "0 number of patients (%)"}, {"measurement": "Aspartate aminotransferase increased, Grade 3", "setting": "DL6 200/200 mg AM/PM", "value": "0 number of patients (%)"}, {"measurement": "Dehydration, Grade 3", "setting": "DL6 200/200 mg AM/PM", "value": "0 number of patients (%)"}, {"measurement": "Dyspnea, Grade 4", "setting": "DL6 200/200 mg AM/PM", "value": "0 number of patients (%)"}, {"measurement": "Fatigue, Grade 3", "setting": "DL6 200/200 mg AM/PM", "value": "0 number of patients (%)"}, {"measurement": "Headache, Grade 3", "setting": "DL6 200/200 mg AM/PM", "value": "0 number of patients (%)"}, {"measurement": "Hypophosphatemia, Grade 3", "setting": "DL6 200/200 mg AM/PM", "value": "0 number of patients (%)"}, {"measurement": "Lymphocyte count decreased, Grade 3", "setting": "DL6 200/200 mg AM/PM", "value": "0 number of patients (%)"}, {"measurement": "Lymphocyte count decreased, Grade 4", "setting": "DL6 200/200 mg AM/PM", "value": "0 number of patients (%)"}, {"measurement": "Nausea, Grade 3", "setting": "DL6 200/200 mg AM/PM", "value": "0 number of patients (%)"}, {"measurement": "Platelet count decreased, Grade 4", "setting": "DL6 200/200 mg AM/PM", "value": "0 number of patients (%)"}, {"measurement": "Thromboembolic event, Grade 3", "setting": "DL6 200/200 mg AM/PM", "value": "0 number of patients (%)"}, {"measurement": "Thromboembolic event, Grade 4", "setting": "DL6 200/200 mg AM/PM", "value": "0 number of patients (%)"}, {"measurement": "Urinary tract infection, Grade 3", "setting": "DL6 200/200 mg AM/PM", "value": "0 number of patients (%)"}, {"measurement": "Abdominal pain, Grade 3", "setting": "DL7 300/300 mg AM/PM", "value": "0 number of patients (%)"}, {"measurement": "Alkaline phosphatase increased, Grade 3", "setting": "DL7 300/300 mg AM/PM", "value": "0 number of patients (%)"}, {"measurement": "Anemia, Grade 3", "setting": "DL7 300/300 mg AM/PM", "value": "0 number of patients (%)"}, {"measurement": "Anemia, Grade 4", "setting": "DL7 300/300 mg AM/PM", "value": "0 number of patients (%)"}, {"measurement": "Any Grade 3/4 toxicity", "setting": "DL7 300/300 mg AM/PM", "value": "2 (33) number of patients (%)"}, {"measurement": "Any Grade 3 toxicity", "setting": "DL7 300/300 mg AM/PM", "value": "2 (33) number of patients (%)"}, {"measurement": "Any Grade 4 toxicity", "setting": "DL7 300/300 mg AM/PM", "value": "0 number of patients (%)"}, {"measurement": "Appendicitis, Grade 3", "setting": "DL7 300/300 mg AM/PM", "value": "1 (17) number of patients (%)"}, {"measurement": "Aspartate aminotransferase increased, Grade 3", "setting": "DL7 300/300 mg AM/PM", "value": "0 number of patients (%)"}, {"measurement": "Dehydration, Grade 3", "setting": "DL7 300/300 mg AM/PM", "value": "0 number of patients (%)"}, {"measurement": "Dyspnea, Grade 4", "setting": "DL7 300/300 mg AM/PM", "value": "0 number of patients (%)"}, {"measurement": "Fatigue, Grade 3", "setting": "DL7 300/300 mg AM/PM", "value": "0 number of patients (%)"}, {"measurement": "Headache, Grade 3", "setting": "DL7 300/300 mg AM/PM", "value": "1 (17) number of patients (%)"}, {"measurement": "Hypophosphatemia, Grade 3", "setting": "DL7 300/300 mg AM/PM", "value": "0 number of patients (%)"}, {"measurement": "Lymphocyte count decreased, Grade 3", "setting": "DL7 300/300 mg AM/PM", "value": "1 (17) number of patients (%)"}, {"measurement": "Lymphocyte count decreased, Grade 4", "setting": "DL7 300/300 mg AM/PM", "value": "0 number of patients (%)"}, {"measurement": "Nausea, Grade 3", "setting": "DL7 300/300 mg AM/PM", "value": "0 number of patients (%)"}, {"measurement": "Platelet count decreased, Grade 4", "setting": "DL7 300/300 mg AM/PM", "value": "0 number of patients (%)"}, {"measurement": "Thromboembolic event, Grade 3", "setting": "DL7 300/300 mg AM/PM", "value": "0 number of patients (%)"}, {"measurement": "Thromboembolic event, Grade 4", "setting": "DL7 300/300 mg AM/PM", "value": "0 number of patients (%)"}, {"measurement": "Urinary tract infection, Grade 3", "setting": "DL7 300/300 mg AM/PM", "value": "0 number of patients (%)"}, {"measurement": "Abdominal pain, Grade 3", "setting": "DL8 400/400 mg AM/PM", "value": "2 (6) number of patients (%)"}, {"measurement": "Alkaline phosphatase increased, Grade 3", "setting": "DL8 400/400 mg AM/PM", "value": "0 number of patients (%)"}, {"measurement": "Anemia, Grade 3", "setting": "DL8 400/400 mg AM/PM", "value": "1 (3) number of patients (%)"}, {"measurement": "Anemia, Grade 4", "setting": "DL8 400/400 mg AM/PM", "value": "0 number of patients (%)"}, {"measurement": "Any Grade 3/4 toxicity", "setting": "DL8 400/400 mg AM/PM", "value": "11 (32) number of patients (%)"}, {"measurement": "Any Grade 3 toxicity", "setting": "DL8 400/400 mg AM/PM", "value": "11 (32) number of patients (%)"}, {"measurement": "Any Grade 4 toxicity", "setting": "DL8 400/400 mg AM/PM", "value": "1 (3) number of patients (%)"}, {"measurement": "Appendicitis, Grade 3", "setting": "DL8 400/400 mg AM/PM", "value": "0 number of patients (%)"}, {"measurement": "Aspartate aminotransferase increased, Grade 3", "setting": "DL8 400/400 mg AM/PM", "value": "0 number of patients (%)"}, {"measurement": "Dehydration, Grade 3", "setting": "DL8 400/400 mg AM/PM", "value": "1 (3) number of patients (%)"}, {"measurement": "Dyspnea, Grade 4", "setting": "DL8 400/400 mg AM/PM", "value": "0 number of patients (%)"}, {"measurement": "Fatigue, Grade 3", "setting": "DL8 400/400 mg AM/PM", "value": "1 (3) number of patients (%)"}, {"measurement": "Headache, Grade 3", "setting": "DL8 400/400 mg AM/PM", "value": "0 number of patients (%)"}, {"measurement": "Hypophosphatemia, Grade 3", "setting": "DL8 400/400 mg AM/PM", "value": "1 (3) number of patients (%)"}, {"measurement": "Lymphocyte count decreased, Grade 3", "setting": "DL8 400/400 mg AM/PM", "value": "7 (21) number of patients (%)"}, {"measurement": "Lymphocyte count decreased, Grade 4", "setting": "DL8 400/400 mg AM/PM", "value": "1 (3) number of patients (%)"}, {"measurement": "Nausea, Grade 3", "setting": "DL8 400/400 mg AM/PM", "value": "2 (6) number of patients (%)"}, {"measurement": "Platelet count decreased, Grade 4", "setting": "DL8 400/400 mg AM/PM", "value": "0 number of patients (%)"}, {"measurement": "Thromboembolic event, Grade 3", "setting": "DL8 400/400 mg AM/PM", "value": "2 (6) number of patients (%)"}, {"measurement": "Thromboembolic event, Grade 4", "setting": "DL8 400/400 mg AM/PM", "value": "0 number of patients (%)"}, {"measurement": "Urinary tract infection, Grade 3", "setting": "DL8 400/400 mg AM/PM", "value": "1 (3) number of patients (%)"}, {"measurement": "Abdominal pain, Grade 3", "setting": "DL9 500/500 mg AM/PM", "value": "0 number of patients (%)"}, {"measurement": "Alkaline phosphatase increased, Grade 3", "setting": "DL9 500/500 mg AM/PM", "value": "0 number of patients (%)"}, {"measurement": "Anemia, Grade 3", "setting": "DL9 500/500 mg AM/PM", "value": "0 number of patients (%)"}, {"measurement": "Anemia, Grade 4", "setting": "DL9 500/500 mg AM/PM", "value": "1 (14) number of patients (%)"}, {"measurement": "Any Grade 3/4 toxicity", "setting": "DL9 500/500 mg AM/PM", "value": "2 (29) number of patients (%)"}]}
